System: HEK-293T
Experiment: Multiplex assay against HEK293T
Format: toxicity, cell-based
Details: human
Outline: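 Hoechst33342, BioTracker Green Microtubule Cytoskeleton Dye, MitoTracker Red and Annexin V Alexa Fluor 680 were added to live cells at seeding, and imaging on a CQ1 microscope at 37°C and 5% CO2 followed compound addition. Gating by CellPathfinder machine learning separated cells into Hoechst high-intensity objects or normal cells, then normal cells into healthy, pyknosed or fragmented nuclei, then pyknosed cells into mitotic or apoptotic. Per cents of healthy-nucleus cells are reported for the tubulin, mitochondrial-mass and membrane-permeability phenotypes.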

[1] = 12 h, 1 µM, compound concentration 1 uM, replicate 1
[2] = 12 h, 1 µM, compound concentration 1 uM, replicate 2
[3] = 12 h, 10 µM, compound concentration 10 uM, replicate 1
[4] = 12 h, 10 µM, compound concentration 10 uM, replicate 2
[5] = 24 h, 1 µM, compound concentration 1 uM, replicate 1
[6] = 24 h, 1 µM, compound concentration 1 uM, replicate 2
[7] = 24 h, 10 µM, compound concentration 10 uM, replicate 1
[8] = 24 h, 10 µM, compound concentration 10 uM, replicate 2
[9] = 48 h, 1 µM, compound concentration 1 uM, replicate 1
[10] = 48 h, 1 µM, compound concentration 1 uM, replicate 2
[11] = 48 h, 10 µM, compound concentration 10 uM, replicate 1
[12] = 48 h, 10 µM, compound concentration 10 uM, replicate 2

`C=CCN1C[C@H](C(=O)N(CCCN(C)C)C(=O)NCC)C[C@@H]2c3cccc4[nH]cc(c34)C[C@H]21` [CABERGOLINE] was tested, and the “Population Apoptotic (%)” value [1] was 36%, the “Population Fragmented Nuclei (%)” value [1] was 4% and the “Population Healthy Nuclei (%)” value [1] was 76%. The “Population Hoechst High Intensity Objects (%)” value [1] was 8%, the “Population Membrane Permeable-Phenotype (%)” value [1] was 0% and the “Population Mitochondria Different-Phenotype (%)” value [1] was 51%. The “Population Mitotic Cells (%)” value [1] was 63%, the “Population Normal (%)” value [1] was 91% and the “Population Pyknosed Nuclei (%)” value [1] was 18%. For the same molecule, the “Population Tubulin-Different-Phenotype (%)” value [1] was 41%, the “Total Cell Count” value [1] was 370 and the “Population Apoptotic (%)” value [2] was 37%. For the same molecule, the “Population Fragmented Nuclei (%)” value [2] was 5%, the “Population Healthy Nuclei (%)” value [2] was 79% and the “Population Mitochondria Different-Phenotype (%)” value [2] was 68%. The “Population Mitotic Cells (%)” value [2] was 62%, the “Population Pyknosed Nuclei (%)” value [2] was 14% and the “Population Tubulin-Different-Phenotype (%)” value [2] was 24%. The “Total Cell Count” value [2] was 322, the “Population Apoptotic (%)” value [3] was 53% and the “Population Fragmented Nuclei (%)” value [3] was 8%. The “Population Healthy Nuclei (%)” value [3] was 76%, the “Population Hoechst High Intensity Objects (%)” value [3] was 12% and the “Population Membrane Permeable-Phenotype (%)” value [3] was 0%. The “Population Mitochondria Different-Phenotype (%)” value [3] was 65%, the “Population Mitotic Cells (%)” value [3] was 46% and the “Population Normal (%)” value [3] was 87%. The “Population Pyknosed Nuclei (%)” value [3] was 14%, the “Population Tubulin-Different-Phenotype (%)” value [3] was 54% and the “Total Cell Count” value [3] was 438. For the same molecule, the “Population Apoptotic (%)” value [4] was 60%, the “Population Fragmented Nuclei (%)” value [4] was 6% and the “Population Healthy Nuclei (%)” value [4] was 78%. The “Population Hoechst High Intensity Objects (%)” value [4] was 8%, the “Population Mitochondria Different-Phenotype (%)” value [4] was 81% and the “Population Mitotic Cells (%)” value [4] was 40%. The “Population Normal (%)” value [4] was 91%, the “Population Tubulin-Different-Phenotype (%)” value [4] was 55% and the “Total Cell Count” value [4] was 371. For the same molecule, the “Population Apoptotic (%)” value [5] was 43%, the “Population Fragmented Nuclei (%)” value [5] was 9% and the “Population Healthy Nuclei (%)” value [5] was 80%. The “Population Hoechst High Intensity Objects (%)” value [5] was 4%, the “Population Membrane Permeable-Phenotype (%)” value [5] was 1% and the “Population Mitochondria Different-Phenotype (%)” value [5] was 29%. The “Population Mitotic Cells (%)” value [5] was 56%, the “Population Normal (%)” value [5] was 95% and the “Population Pyknosed Nuclei (%)” value [5] was 10%. For the same molecule, the “Population Tubulin-Different-Phenotype (%)” value [5] was 20%, the “Total Cell Count” value [5] was 512 and the “Population Apoptotic (%)” value [6] was 40%. For the same molecule, the “Population Fragmented Nuclei (%)” value [6] was 6%, the “Population Healthy Nuclei (%)” value [6] was 83% and the “Population Hoechst High Intensity Objects (%)” value [6] was 6%. For the same molecule, the “Population Membrane Permeable-Phenotype (%)” value [6] was 0%, the “Population Mitochondria Different-Phenotype (%)” value [6] was 46% and the “Population Mitotic Cells (%)” value [6] was 59%. The “Population Normal (%)” value [6] was 93%, the “Population Pyknosed Nuclei (%)” value [6] was 9% and the “Population Tubulin-Different-Phenotype (%)” value [6] was 19%. The “Total Cell Count” value [6] was 406, the “Population Apoptotic (%)” value [7] was 37% and the “Population Fragmented Nuclei (%)” value [7] was 10%. The “Population Healthy Nuclei (%)” value [7] was 77%, the “Population Hoechst High Intensity Objects (%)” value [7] was 8% and the “Population Membrane Permeable-Phenotype (%)” value [7] was 0%. For the same molecule, the “Population Mitochondria Different-Phenotype (%)” value [7] was 51%, the “Population Mitotic Cells (%)” value [7] was 62% and the “Population Normal (%)” value [7] was 91%. The “Population Pyknosed Nuclei (%)” value [7] was 11%, the “Population Tubulin-Different-Phenotype (%)” value [7] was 48% and the “Total Cell Count” value [7] was 556. For the same molecule, the “Population Apoptotic (%)” value [8] was 42%, the “Population Healthy Nuclei (%)” value [8] was 79% and the “Population Hoechst High Intensity Objects (%)” value [8] was 12%. For the same molecule, the “Population Mitochondria Different-Phenotype (%)” value [8] was 64%, the “Population Mitotic Cells (%)” value [8] was 57% and the “Population Normal (%)” value [8] was 87%. For the same molecule, the “Population Pyknosed Nuclei (%)” value [8] was 9%, the “Population Tubulin-Different-Phenotype (%)” value [8] was 43% and the “Total Cell Count” value [8] was 425. The “Population Apoptotic (%)” value [9] was 13%, the “Population Fragmented Nuclei (%)” value [9] was 12% and the “Population Healthy Nuclei (%)” value [9] was 80%. The “Population Hoechst High Intensity Objects (%)” value [9] was 4%, the “Population Membrane Permeable-Phenotype (%)” value [9] was 1% and the “Population Mitochondria Different-Phenotype (%)” value [9] was 21%. For the same molecule, the “Population Mitotic Cells (%)” value [9] was 86%, the “Population Normal (%)” value [9] was 95% and the “Population Pyknosed Nuclei (%)” value [9] was 7%. The “Population Tubulin-Different-Phenotype (%)” value [9] was 16%, the “Total Cell Count” value [9] was 763 and the “Population Apoptotic (%)” value [10] was 35%. For the same molecule, the “Population Fragmented Nuclei (%)” value [10] was 11%, the “Population Healthy Nuclei (%)” value [10] was 81% and the “Population Hoechst High Intensity Objects (%)” value [10] was 3%. The “Population Mitochondria Different-Phenotype (%)” value [10] was 23%, the “Population Mitotic Cells (%)” value [10] was 65% and the “Population Normal (%)” value [10] was 96%. For the same molecule, the “Population Pyknosed Nuclei (%)” value [10] was 6%, the “Population Tubulin-Different-Phenotype (%)” value [10] was 10% and the “Total Cell Count” value [10] was 633. The “Population Apoptotic (%)” value [11] was 26%, the “Population Fragmented Nuclei (%)” value [11] was 13% and the “Population Healthy Nuclei (%)” value [11] was 76%. The “Population Hoechst High Intensity Objects (%)” value [11] was 5%, the “Population Membrane Permeable-Phenotype (%)” value [11] was 0% and the “Population Mitochondria Different-Phenotype (%)” value [11] was 35%. For the same molecule, the “Population Mitotic Cells (%)” value [11] was 73%, the “Population Normal (%)” value [11] was 94% and the “Population Pyknosed Nuclei (%)” value [11] was 9%. The “Population Tubulin-Different-Phenotype (%)” value [11] was 25%, the “Total Cell Count” value [11] was 786 and the “Population Apoptotic (%)” value [12] was 43%. The “Population Fragmented Nuclei (%)” value [12] was 10%, the “Population Healthy Nuclei (%)” value [12] was 82% and the “Population Hoechst High Intensity Objects (%)” value [12] was 6%. The “Population Mitochondria Different-Phenotype (%)” value [12] was 32%, the “Population Mitotic Cells (%)” value [12] was 56% and the “Population Normal (%)” value [12] was 93%. The “Population Pyknosed Nuclei (%)” value [12] was 6%, the “Population Tubulin-Different-Phenotype (%)” value [12] was 20% and the “Total Cell Count” value [12] was 676.

— ChEMBL document CHEMBL5058577, “EUbOPEN Chemogenomics Library 2 (Multiplex)” (2022)
